Paper PMC3306499 (ACS Chemical Biology, 2012)
Where a name gives a salt, the structure may show the parent alone. Read-outs that look alike come from different tables or passages of the source.

Experiments:
human A3A (APOBEC3A) = human A3A (APOBEC3A) (Homo sapiens, UniProt P31941); experiment: fluorescence-based ssDNA cytosine deaminase assay, A3A; format: biochemical
HIV-1 integrase = HIV-1 integrase (Human immunodeficiency virus type 1 group M subtype B, UniProt P04585); experiment: concerted HIV-1 integration assay; format: biochemical
[1] = molecular target: E. coli uracil DNA glycosylase (UDG) (Escherichia coli, UniProt P12295); experiment: UDG assay; format: biochemical
HIV-1 RNase H = HIV-1 RNase H (Human immunodeficiency virus type 1 group M subtype B, UniProt P04585); experiment: HIV-1 RNase H inhibition assay; format: biochemical
human A3G (APOBEC3G) = human A3G (APOBEC3G) (Homo sapiens, UniProt Q9HC16); experiment: fluorescence-based ssDNA cytosine deaminase assay, A3G; format: biochemical
HIV RNase H = conditions: read-out: IC50 Values RNase H, cited from earlier work
A3G-ssDNA complex = A3G-ssDNA complex (Homo sapiens, UniProt Q9HC16); experiment: EMSA of A3G-ssDNA complex formation; format: binding; conditions: 0.64 μM A3G, 0.08 μM ssDNA, 50 μM compound, dose response 2, 5, 10 μM
[2] = cited from earlier work
full-length A3G Cys321 = full-length A3G Cys321 (Homo sapiens, UniProt Q9HC16); experiment: LC-MS/MS of tryptic peptides of inhibitor-treated A3G; format: binding; conditions: full-length A3G incubated with compound, in-gel trypsin digestion
A3G C321A = A3G C321A (Homo sapiens, UniProt Q9HC16, C321A); experiment: deaminase assay with A3G-C321A mutant; format: biochemical; conditions: dose response, parallel to wildtype A3G
Summary of the method: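 Wildtype A3G and the C321A mutant were purified side by side as myc-His proteins (>80% homogeneity) from HEK293T cells and tested at varying test compound concentrations. Reactions ran 2 h at 37 °C with 6-FAM/TAMRA ssDNA and UDG, followed by NaOH cleavage, neutralisation and fluorescence at 490/520 nm. Triplicates were normalised to DMSO-only controls and given as mean with SD.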

murine model of diabetes = conditions: oral dosing; cited from earlier work
A3G-C308A = A3G-C308A (Homo sapiens, UniProt Q9HC16, C308A); experiment: deaminase assay with A3G-C308A mutant; format: biochemical; conditions: varying concentrations, parallel to wildtype A3G
Summary of the method: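 Full-length human A3G-C308A-mycHis and wildtype A3G were purified from HEK293T cells via the C-terminal His6 tag and assayed in parallel over varying test compound concentrations. Enzyme was diluted in Tris pH 7.4 buffer with protease inhibitors, then incubated 2 h at 37 °C with 10 pmol 6-FAM/TAMRA ssDNA and UDG. NaOH was added for 30 min at 37 °C, then neutralised. Fluorescence read at ex 490/em 520 nm.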

[3] = tested on: A3A-loop 6 (C321 loop of A3G swapped into A3A); experiment: deaminase assay with A3A-loop 6 swap mutant; format: biochemical, human; conditions: 50 μM compound
[4] = read-out: IC50 Values A3A, dose response, purified A3A-mycHis
[5] = read-out: IC50 Values UDG, no deaminase, uracil ssDNA substrate
[6] = read-out: IC50 Values RNase H, A3G inhibitors, this study
[7] = read-out: IC50 Values A3G, dose response, purified full-length A3G-mycHis

Sequence of human A3A (APOBEC3A) (P31941 whole entry): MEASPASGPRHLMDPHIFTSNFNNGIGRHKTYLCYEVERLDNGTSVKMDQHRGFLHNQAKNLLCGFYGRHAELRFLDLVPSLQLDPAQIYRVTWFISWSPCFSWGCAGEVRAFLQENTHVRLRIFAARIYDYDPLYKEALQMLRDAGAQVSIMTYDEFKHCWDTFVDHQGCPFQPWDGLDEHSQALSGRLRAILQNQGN
Sequence of E. coli uracil DNA glycosylase (UDG) (P12295 whole entry): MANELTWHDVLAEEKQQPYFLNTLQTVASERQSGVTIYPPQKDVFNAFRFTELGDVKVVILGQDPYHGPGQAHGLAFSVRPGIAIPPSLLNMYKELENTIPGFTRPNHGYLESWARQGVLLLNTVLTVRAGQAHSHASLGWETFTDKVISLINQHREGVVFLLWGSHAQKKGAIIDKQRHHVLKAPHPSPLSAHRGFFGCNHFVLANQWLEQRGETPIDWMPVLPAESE
Sequence of human A3G (APOBEC3G) (Q9HC16 whole entry): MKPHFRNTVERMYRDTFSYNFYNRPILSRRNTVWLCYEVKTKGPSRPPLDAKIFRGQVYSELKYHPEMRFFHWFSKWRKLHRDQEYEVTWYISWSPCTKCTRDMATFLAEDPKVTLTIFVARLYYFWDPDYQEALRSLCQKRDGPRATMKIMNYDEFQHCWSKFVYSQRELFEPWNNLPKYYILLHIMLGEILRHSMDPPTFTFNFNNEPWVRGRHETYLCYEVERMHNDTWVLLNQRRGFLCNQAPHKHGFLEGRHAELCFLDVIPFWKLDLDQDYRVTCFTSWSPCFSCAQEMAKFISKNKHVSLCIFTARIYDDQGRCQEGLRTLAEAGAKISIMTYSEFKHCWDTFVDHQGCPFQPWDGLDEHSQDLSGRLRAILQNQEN
Sequence of A3G-ssDNA complex (Q9HC16 whole entry, one chain of several): as the sequence (Q9HC16 whole entry) above
Sequence of A3G-C308A (Q9HC16 whole entry C308A): as the sequence (Q9HC16 whole entry) above, with C308A counted along it
Sequence of full-length A3G Cys321 (Q9HC16 whole entry): as the sequence (Q9HC16 whole entry) above
Sequence of A3G C321A (Q9HC16 whole entry C321A): as the sequence (Q9HC16 whole entry) above, with C321A counted along it

| Compound | IC50 [1] | IC50 (human A3G (APOBEC3G)) | IC50 (human A3A (APOBEC3A); [4]) | IC50 [1, 5] | IC50 (human A3G (APOBEC3G); [7]) | also measured |
| --- | --- | --- | --- | --- | --- | --- |
| Oc1cc2c(cc1O)[C@H]1c3ccccc3CN[C@@H]1CC2 (racemic) [MN8, Dihydrexidine hydrochloride] | > 200 µM | 0.59 µM |  |  |  | IC50 (human A3A (APOBEC3A)): > 200 µM; IC50 (HIV-1 integrase): > 25 µM; IC50 (HIV-1 RNase H): > 25 µM |
| NC1CCc2cc(O)c(O)cc2C1 (racemic) [MN13, (±)-2-Amino-6,7-dihydroxy-1,2,3,4-tetrahydronaphthalene hydrobromide] |  |  | > 200 µM | > 200 µM | 0.7 µM | IC50 (HIV-1 RNase H; [6]): > 25 µM |
| CC(N)(Cc1ccc(O)c(O)c1)C(=O)O (racemic) [MN28, (±)–3-(3,4-Dihydroxyphenyl)-2-methyl-DL-alanine] |  |  | > 200 µM | > 200 µM | 13 µM | IC50 (HIV-1 RNase H; [6]): > 25 µM |
| O=C(O)c1ccc(-c2cccc(/C=N/NC(=O)c3cc(O)c(O)c(O)c3)c2)cc1 [BHMP-07, reference compound] |  |  |  |  | 13 µM | IC50 (HIV RNase H; published value): 0.1 µM |
| O=C(NN=Cc1c(O)ccc2ccccc12)c1cc(O)c(O)c(O)c1 [KMMP-02 (THBNH), reference compound] |  |  |  |  | > 100 µM | IC50 (HIV RNase H; ref M. Parniak, unpublished): 0.2 µM |
| COc1ccc2ccccc2c1/C=N/NC(=O)c1ccc(O)c(O)c1 [KMMP-05 (DHBNH), reference compound] |  |  |  |  | > 100 µM | IC50 (HIV RNase H; published value): 0.5 µM |
| CN1CCc2cccc3c2[C@H]1Cc1ccc(O)c(O)c1-3 [MN2, R-(−)-Apomorphine hydrochloride hemihydrate] | > 200 µM | 1.3 µM |  |  |  | IC50 (human A3A (APOBEC3A)): > 200 µM; IC50 (HIV-1 integrase): > 25 µM; IC50 (HIV-1 RNase H): > 25 µM |
| CN(N=O)c1cc(O)ccc1O [MN10, Dephostatin] | > 200 µM | 0.43 µM |  |  |  | IC50 (human A3A (APOBEC3A)): 150 µM; inhibition of A3G's ssDNA binding activity (A3G-ssDNA complex formation) (A3G-ssDNA complex): only exceptions; stability [2]: too unstable for most biological applications |
| CN1CCc2cc(O)cc3c2[C@H]1Cc1ccc(O)c(O)c1-3 [MN16, R(−)-2,10,11-Trihydroxyaporphine hydrobromide] |  |  | > 200 µM | > 200 µM | 1.7 µM | IC50 (HIV-1 RNase H; [6]): > 25 µM |
| O=c1cc(O)cc(/C=C/c2ccc(O)c(O)c2)o1 [MN24, Hispidin] | > 200 µM | 2 µM |  |  |  | IC50 (human A3A (APOBEC3A)): > 200 µM; IC50 (HIV-1 integrase): > 25 µM; inhibitory activity against RNase H (in words) (HIV-1 RNase H): modest micromolar inhibitory activity |
| OC[C@H]1O[C@H]([S-])[C@H](O)[C@@H](O)[C@@H]1O.[Au+] [MN26, Aurothioglucose hydrate] |  |  | > 200 µM | > 200 µM | 0.36 µM |  |
| O=c1c(O)c(-c2cc(O)c(O)c(O)c2)oc2cc(O)cc(O)c12 [MN27, Myricetin] | > 200 µM | 3.4 µM |  |  |  | inhibition of A3A (in words) (human A3A (APOBEC3A)): inhibit A3A; inhibition of A3G catalytic activity (in words) (human A3G (APOBEC3G)): inhibit A3G catalytic activity |
| CN(N=O)c1ccc(O)c(O)c1 [MN30, Methyl-3,4-dephostatin] |  |  | > 200 µM | > 200 µM | 9.1 µM | mass addition to C321 containing tryptic peptide (covalent modification) (full-length A3G Cys321): 167.11 Da; susceptibility of A3G C321A deaminase activity to inhibition (A3G C321A): fully resistant; efficacy in a murine model of diabetes (murine model of diabetes): demonstrated efficacy; IC50 (HIV-1 RNase H; [6]): > 25 µM; inhibition of A3G's ssDNA binding activity (A3G-ssDNA complex formation) (A3G-ssDNA complex): no inhibition; susceptibility of A3G-C308A deaminase activity to inhibition (A3G-C308A): wildtype susceptibility |
| Oc1cc(O)cc(/C=C/c2ccc(O)c(O)c2)c1 [MN32, Piceatannol] | > 200 µM | 1.8 µM |  |  |  | IC50 (human A3A (APOBEC3A)): 200 µM; IC50 (HIV-1 integrase): > 25 µM; IC50 (HIV-1 RNase H): 0.39 µM; inhibition of A3A-loop 6 deaminase activity [3]: very little inhibition |
| CN=c1nc(-c2ccccc2)n(-c2ccccc2)s1 [MN34, SCH-202676 hydrobromide] |  |  | 310 µM | > 200 µM | 29 µM |  |
| Br.Oc1ccc(C2CNCc3sccc32)cc1O (stereo not shown) [MN35, SKF-89626 hydrobromide] |  |  | > 200 µM | > 200 µM | 1.3 µM | inhibitory activity against RNase H (in words) (HIV-1 RNase H): modest micromolar inhibitory activity; IC50 (HIV-1 RNase H; [6]): 2.2 µM; inhibition of A3G's ssDNA binding activity (A3G-ssDNA complex formation) (A3G-ssDNA complex): only exceptions |
| CC(C)c1ccc(O)c(=O)c(O)c1 [β-Thujaplicinol, reference compound] |  | > 100 µM |  |  |  | IC50 (HIV RNase H; published value): 0.21 µM |
| Manicol [reference compound] |  |  |  |  | > 100 µM | IC50 (HIV RNase H; published value): 0.6 µM |
